According to ChEMBL document CHEMBL4825764, “Flavonoid Monomers as Potent, Nontoxic, and Selective Modulators of the Breast Cancer Resistance Protein (ABCG2)” (J Med Chem, 2021):
The source made the active and inactive calls. The rule behind the calls is not given here.

Tests used:
[1] = target: T1, BCRP (ABCG2) (Homo sapiens, UniProt Q9UNQ0); experiment: Inhibition of BCRP (unknown origin) expressed in HEK293/R2 cells assessed as conformational change by measuring increase in 5D3 shift at 1 uM preincubated for 15 mins followed by FITC mouse antihuman BCRP antibody addition measured after 30 mins by flow cytometry analysis; type: cell-based; details: HEK293/R2 cells expressing BCRP, time 45 min
T1 sequence (Q9UNQ0 whole entry): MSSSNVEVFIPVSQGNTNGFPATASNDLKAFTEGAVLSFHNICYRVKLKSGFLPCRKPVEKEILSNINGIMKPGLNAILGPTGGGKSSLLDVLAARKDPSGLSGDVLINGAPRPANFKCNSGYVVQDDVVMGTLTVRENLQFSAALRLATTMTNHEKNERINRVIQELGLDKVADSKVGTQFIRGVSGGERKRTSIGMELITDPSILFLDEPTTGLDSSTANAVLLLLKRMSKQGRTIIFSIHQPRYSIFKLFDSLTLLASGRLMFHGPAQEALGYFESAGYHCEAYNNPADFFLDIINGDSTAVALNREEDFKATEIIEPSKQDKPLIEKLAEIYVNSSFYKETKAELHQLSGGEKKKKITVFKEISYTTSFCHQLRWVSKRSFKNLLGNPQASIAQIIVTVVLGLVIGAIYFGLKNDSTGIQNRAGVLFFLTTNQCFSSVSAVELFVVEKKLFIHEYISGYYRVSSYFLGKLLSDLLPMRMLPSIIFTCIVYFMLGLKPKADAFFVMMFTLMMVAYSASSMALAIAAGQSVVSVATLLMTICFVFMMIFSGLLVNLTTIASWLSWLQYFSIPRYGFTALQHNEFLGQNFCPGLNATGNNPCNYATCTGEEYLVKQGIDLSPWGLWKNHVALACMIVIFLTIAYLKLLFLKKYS
How it was run: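 5 × 10^5 HEK293/R2 cells in FACS buffer were shaken 15 min at 37 °C with 1 μM compound. FITC 5D3 anti-BCRP was then added for 30 min at 37 °C and fluorescence read by flow cytometry on FL1. Compound-only background was subtracted and the untreated DMSO shift removed. Result is % of the 1 μM Ko143-induced shift.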

[2] = organism: Homo sapiens; experiment: Selectivity index, ratio of EC50 for inhibition of P-gp (unknown origin) expressed in LCC6MDR cells assessed as reversal of paclitaxel resistance to EC50 for Inhibition of BCRP (unknown origin) expressed in MCF7/MX100 cells assessed as reversal of topotecan resistance; type: cell-based
How it was run: (§1)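 Selectivity index is the EC50 against the other transporter's line divided by the EC50 in the BCRP line. All values come from 5-day MTS reversal assays. These use topotecan in HEK293/R2 (0–2000 nM) or MCF7-MX100 (0–100 μM), doxorubicin in 2008/MRP1, and paclitaxel in LCC6MDR, each with modulator at 0–1000 nM.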

[3] = organism: Homo sapiens; experiment: Selectivity index, ratio of EC50 for inhibition of MRP1 (unknown origin) expressed in 2008/MRP1 cells assessed as reversal of doxorubicin resistance to EC50 for inhibition of BCRP (unknown origin) transfected in HEK293/R2 cells assessed as reversal of topotecan resistance; type: cell-based; how it was run: as §1
[4] = tested on: 2008; experiment: Selectivity index, ratio of EC50 for inhibition of MRP1 (unknown origin) expressed in 2008/MRP1 cells assessed as reversal of doxorubicin resistance to Inhibition of BCRP (unknown origin) expressed in MCF7/MX100 cells assessed as reversal of topotecan resistance; type: cell-based; details: Homo sapiens; how it was run: as §1
[5] = tested on: L929; experiment: Cytotoxicity against mouse L929 cells assessed as reduction in cell viability; type: cell-based
[6] = organism: Homo sapiens; experiment: Selectivity index, ratio of EC50 for inhibition of P-gp (unknown origin) expressed in LCC6MDR cells assessed as reversal of paclitaxel resistance to EC50 for inhibition of BCRP (unknown origin) transfected in HEK293/R2 cells assessed as reversal of topotecan resistance; type: cell-based; how it was run: as §1
[7] = target: T1, BCRP (ABCG2); experiment: Inhibition of BCRP (unknown origin) expressed in HEK293/R2 cells assessed as conformational change by measuring increase in 5D3 shift at 10 uM preincubated for 15 mins followed by FITC mouse antihuman BCRP antibody addition measured after 30 mins by flow cytometry analysis; type: cell-based; details: HEK293/R2 cells expressing BCRP, time 45 min
How it was run: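 HEK293/R2 cells (5 x 10⁵) in FACS buffer (0.1 % BSA, 1 mM EDTA in PBS) were pre-incubated with compound for 15 min at 37 °C with shaking. FITC anti-human BCRP antibody (clone 5D3) was then added for 30 min at 37 °C. Cells were washed and read by flow cytometry (FL1, 50,000 events). Compound-only FITC background and the DMSO-control signal were subtracted, and the shift was expressed as % of the 1 µM Ko143 shift.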

[8] = target: T2, Broad substrate specificity ATP-binding cassette transporter ABCG2 (Homo sapiens, UniProt Q9UNQ0); experiment: Inhibition of BCRP (unknown origin) expressed in human HEK293/R2 cells assessed as increase in intracellular mitoxantrone accumulation by measuring fold change at 2 uM after 2 hrs in presence of mitoxantrone by flow cytometry analysis relative to control; type: cell-based; details: hek293/r2, 2 h
T2 sequence (Q9UNQ0 whole entry): T1 sequence (Q9UNQ0 whole entry)
How it was run: (§2)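 5 × 10^5 HEK293/pcDNA3.1 or HEK293/R2 cells in 1 mL were incubated 2 hr at 37 °C with 50 μM topotecan or 5 μM mitoxantrone plus 1 or 2 μM modulator, with DMSO as the vehicle control. Cells were washed in cold PBS and resuspended in FACS buffer. Flow cytometry read FL1 (topotecan) or FL4 (mitoxantrone) over 50,000 events, normalized to wild-type cells.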

[9] = target: T2, Broad substrate specificity ATP-binding cassette transporter ABCG2; experiment: Inhibition of BCRP (unknown origin) expressed in human HEK293/R2 cells assessed as increase in intracellular topotecan accumulation by measuring fold change at 2 uM after 2 hrs in presence of topotecan by flow cytometry analysis relative to control; type: cell-based; details: hek293/r2, 2 h; how it was run: as §2
[10] = tested on: HEK293; experiment: Effect on BCRP protein expression in human HEK293/R2 cells at 1 to 3 uM after 24 hrs by flow cytometric analysis; type: functional, cell-based; details: dose 1-3 µM
How it was run: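 HEK293/R2 and HEK293/pcDNA3.1 cells were exposed to 0, 1 or 3 μM compound for 24 hr, with 0.1–0.3% DMSO as solvent control. Cells were trypsinized and stained with FITC anti-human BCRP for 45 min at 4 °C, with an IgG2b-FITC isotype control. Surface signal was read by flow cytometry on FL1 over 50,000 events.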

[11] = target: T2, Broad substrate specificity ATP-binding cassette transporter ABCG2; experiment: Inhibition of BCRP (unknown origin) expressed in human HEK293/R2 cells assessed as increase in intracellular topotecan accumulation by measuring fold change at 1 uM after 2 hrs in presence of topotecan by flow cytometry analysis relative to control; type: cell-based; details: hek293/r2, 2 h; how it was run: as §2
[12] = organism: Homo sapiens; experiment: Selectivity index, ratio of EC50 for inhibition of MRP1 (unknown origin) expressed in 2008/MRP1 cells assessed as reversal of mitoxantrone resistance to EC50 for inhibition of BCRP (unknown origin) expressed in HEK293/R2 cells assessed as reversal of mitoxantrone resistance; type: cell-based
How it was run: (§3)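 Selectivity index is the EC50 in 2008/MRP1 or LCC6MDR divided by the EC50 in HEK293/R2. All three lines were measured by 5-day mitoxantrone co-incubation with modulator, with MTS/PMS read-out at 490 nm.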

[13] = target: T2, Broad substrate specificity ATP-binding cassette transporter ABCG2; experiment: Inhibition of BCRP (unknown origin) expressed in wild type HEK293/pcDNA3.1 cells assessed as increase in intracellular topotecan accumulation at 1 to 2 uM after 2 hrs in presence of topotecan by flow cytometry analysis relative to control; type: cell-based; details: hek293, 2 h, dose 1-2 µM; how it was run: as §2
[14] = target: T2, Broad substrate specificity ATP-binding cassette transporter ABCG2; experiment: Inhibition of BCRP (unknown origin) expressed in wild type HEK293/pcDNA3.1 cells assessed as increase in intracellular mitoxantrone accumulation at 1 to 2 uM after 2 hrs in presence of mitoxantrone by flow cytometry analysis relative to control; type: cell-based; details: hek293, 2 h, dose 1-2 µM; how it was run: as §2
[15] = organism: Homo sapiens; experiment: Selectivity index, ratio of EC50 for inhibition of P-gp (unknown origin) expressed in LCC6MDR cells assessed as reversal of mitoxantrone resistance to EC50 for inhibition of BCRP (unknown origin) expressed in HEK293/R2 cells assessed as reversal of mitoxantrone resistance; type: cell-based; how it was run: as §3
[16] = target: T2, Broad substrate specificity ATP-binding cassette transporter ABCG2; experiment: Inhibition of BCRP (unknown origin) expressed in human HEK293/R2 cells assessed as increase in intracellular mitoxantrone accumulation by measuring fold change at 1 uM after 2 hrs in presence of mitoxantrone by flow cytometry analysis relative to control; type: cell-based; details: hek293/r2, 2 h; how it was run: as §2

Row | SMILES | Ratio EC50 [2] | Ratio EC50 [3] | Ratio EC50 [4] | IC50 [5] | Ratio EC50 [6] | also measured
1 | COc1cc2c(cc1OC)CN(CCc1ccc(NC(=O)c3cccc4c(=O)c5cccc(OC)c5[nH]c34)cc1)CC2 |  |  |  |  |  | inhibition at 0.5 h, 1 µM [1]: 100%
2 | COC(=O)c1cccc(COc2c(-c3ccc(OCCOCCOCCN=[N+]=[N-])cc3)oc3ccccc3c2=O)c1 | 18 | 118 | 60 | 28.4 µM | 35 | 
3 | COC(=O)c1cccc(COc2c(-c3ccc(OCCOCCn4cc(CNc5ccccc5)nn4)cc3)oc3ccccc3c2=O)c1 | 23 | 38 | 23 | > 100 µM | 38 | 
4 | COC(=O)c1cccc(COc2c(-c3ccc(OCCOCCOCCn4cc(CCN5C(=O)c6ccccc6C5=O)nn4)cc3)oc3ccccc3c2=O)c1 |  | 6 |  | > 100 µM | 6 | 
5 | COC(=O)c1cccc(COc2c(-c3ccc(OCCOCCn4cc(CCN5C(=O)c6ccccc6C5=O)nn4)cc3)oc3ccccc3c2=O)c1 | 10 | 22 | 10 | > 100 µM | 22 | 
6 | O=c1c(O)c(-c2ccc(O)c(O)c2)oc2cc(O)cc(O)c12 [QUERCETIN] |  |  |  |  |  | inhibition at 0.5 h, 10 µM [7]: 39%
7 | C#CCCCCOc1ccc(-c2oc3ccccc3c(=O)c2OCc2cccc(C(=O)OC)c2)cc1 | 24 | 23 | 30 | > 100 µM | 19 | 
8 | COC(=O)c1cccc(COc2c(-c3ccc(OCCOCCOCCn4cc(CN(CCO)Cc5ccccc5)nn4)cc3)oc3ccccc3c2=O)c1 | 193 | 714 | 625 | > 100 µM | 220 | fold change (FC) [8]: 5.8; fold change (FC) [9]: 7; Activity [10]: inactive; fold change (FC) [11]: 7.1; Ratio EC50 [12]: 4; inhibition (INH) [13]: Not Active; inhibition (INH) [14]: Not Active; Ratio EC50 [15]: 5; fold change (FC) [16]: 6.5
9 | COC(=O)c1cccc(COc2c(-c3ccc(OCCCCc4cn(CCOCCO)nn4)cc3)oc3ccccc3c2=O)c1 | 22 | 100 | 36 | 13.3 µM | 61 | 
10 | COC(=O)c1cccc(COc2c(-c3ccc(OCCOCCOCCn4cc(CN(C)Cc5ccccc5)nn4)cc3)oc3ccccc3c2=O)c1 | 29 | 62 | 35 | > 100 µM | 51 | 
11 | COC(=O)c1cccc(COc2c(-c3ccc(OCCOCCOCCn4cc(CCCCOc5ccc(C=O)cc5)nn4)cc3)oc3ccccc3c2=O)c1 | 26 | 46 | 23 | 37.8 µM | 53 | 
12 | COC(=O)c1cccc(COc2c(-c3ccc(OCCOCCN=[N+]=[N-])cc3)oc3ccccc3c2=O)c1 | 20 | 12 | 20 | 67.5 µM | 12 | 
13 | COC(=O)c1cccc(COc2c(-c3ccc(OCCOCCn4cc(CN(C)Cc5ccccc5)nn4)cc3)oc3ccccc3c2=O)c1 | 286 | 67 | 286 | > 100 µM | 67 | fold change (FC) [8]: 6.3; fold change (FC) [9]: 7; Activity [10]: inactive; fold change (FC) [11]: 7.2; Ratio EC50 [12]: 40; inhibition (INH) [13]: Not Active; inhibition (INH) [14]: Not Active; Ratio EC50 [15]: 38; fold change (FC) [16]: 6.2
14 | COC(=O)c1cccc(COc2c(-c3ccc(OCCOCCn4cc(CN(Cc5ccccc5)Cc5ccccc5)nn4)cc3)oc3ccccc3c2=O)c1 | 34 | 31 | 34 | > 100 µM | 31 | 
15 | CCOc1ccc(-c2nc3cc(-c4nc5cc(N6CCN(C)CC6)ccc5[nH]4)ccc3[nH]2)cc1 |  |  |  |  |  | inhibition at 0.5 h, 10 µM [7]: 19%
